Results reported in ChEMBL document CHEMBL1147480, “Synthesis, absolute stereochemistry and molecular design of the new antifungal and antibacterial antibiotic produced by Streptomyces sp.201” (2004).
Values after ≈ are worked out from the molar mass of the structure shown.

Key:
Assay type in all cases: functional
[1] = test system: Mycobacterium tuberculosis; assay: Minimum inhibitory concentration required for antibacterial activity against Mycobacterium tuberculosis
Method in brief: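 Tube dilution in M-33 broth (yeast extract, tryptone, glucose, pH 7.0; 5 mL final volume). Test agent was diluted in phosphate buffer pH 7.4 and broth to a final 1–600 µg/mL. Inoculum was 3×10^5 CFU/mL prepared in Ringer's solution, incubated at 35 °C for 120 h. Clear tubes were subcultured (10 µL) on agar at 35 °C and examined under a microscope for growth.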

Proteus vulgaris = assay: Minimum inhibitory concentration required for antibacterial activity against Proteus vulgaris
Method in brief: (§1)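 Broth tube dilution in nutrient broth (5 mL final volume). The compound was diluted in phosphate buffer pH 7.4 and culture broth to final concentrations of 1–600 µg/mL. Inoculum was adjusted to 3×10^5 CFU/mL in Ringer's solution, then incubated at 35 °C for 24 h. Tubes without visible growth were subcultured (10 µL) onto agar plates at 35 °C and checked microscopically for growth.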

Escherichia coli = assay: Minimum inhibitory concentration required for antibacterial activity against Escherichia coli
Method in brief: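 Broth tube dilution in nutrient broth; stock in sulfoxide solvent, diluted in phosphate buffer pH 7.4 and culture broth to final 1–600 µg/mL. Inoculum in Ringer's solution, 3×10^5 CFU/mL; 35 °C for 24 h. Tubes without visible growth subcultured (10 µL) onto agar plates at 35 °C, growth checked by microscope.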

Thanatephorus cucumeris = assay: Minimum fungicidal concentration required against Rhizoctonia solani
Method in brief: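 Tube assay in molten M2 agar (g/L: yeast extract 5.00, NaCl 10.00, KH2PO4 0.10, MgSO4·7H2O 0.05, dextrose 10.00, agar 15.0, pH 7.1). Stock in sulfoxide solvent, diluted in phosphate buffer pH 7.4 and culture broth; final 1–600 µg/mL. Spore suspension in Ringer's solution, 3×10^5 CFU/mL; 35 °C, 48 h. MFC = lowest concentration killing 95% of inoculum.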

Bacillus subtilis = assay: Minimum inhibitory concentration required for antibacterial activity against Bacillus subtilis; method in brief: as §1

SMILES | MIC [1] [µg/mL] | MIC (Proteus vulgaris) [µg/mL] | MIC (Escherichia coli) [µg/mL] | MFC (Thanatephorus cucumeris) [µg/mL] | MIC (Bacillus subtilis) [µg/mL]
CCCCC[C@H](C)COC(=O)c1ccncc1 [(S)-2-METHYLHEPTYL ISONICOTINATE] | 14 (≈ 59.5 µM) | 14 (≈ 59.5 µM) | 40 (≈ 170 µM) | 32 (≈ 136 µM) | 20 (≈ 85 µM)
CCCCC[C@@H](C)COC(=O)c1ccncc1 [ISONICOTINIC ACID 2-METHYL-HEPTYL ESTER] | 10 (≈ 42.5 µM) | 6 (≈ 25.5 µM) | 30 (≈ 127 µM) | 24 (≈ 102 µM) | 16 (≈ 68 µM)
CCCCOC(=O)c1ccncc1 [ISONICOTINIC ACID BUTYL ESTER] | 280 (≈ 1560 µM) | 500 (≈ 2790 µM) | 500 (≈ 2790 µM) | 600 (≈ 3350 µM) | 600 (≈ 3350 µM)
CCCCCCCOC(=O)c1ccncc1 [ISONICOTINIC ACID HEPTYL ESTER] | 16 (≈ 72.3 µM) | 16 (≈ 72.3 µM) | 16 (≈ 72.3 µM) | 15 (≈ 67.8 µM) | 24 (≈ 108 µM)
CCCCCCOC(=O)c1ccncc1 [ISONICOTINIC ACID HEXYL ESTER] | 24 (≈ 116 µM) | 36 (≈ 174 µM) | 35 (≈ 169 µM) | 44 (≈ 212 µM) | 50 (≈ 241 µM)
CCCCCCCCCCCCCCCCCCOC(=O)c1ccncc1 [ISONICOTINIC ACID OCTADECYL ESTER] | 320 (≈ 852 µM) | 500 (≈ 1330 µM) | 56 (≈ 149 µM) | 600 (≈ 1600 µM) | 600 (≈ 1600 µM)
CCCCCCCCOC(=O)c1ccncc1 [ISONICOTINIC ACID OCTYL ESTER] | 8 (≈ 34 µM) | 6 (≈ 25.5 µM) | 12 (≈ 51 µM) | 18 (≈ 76.5 µM) | 16 (≈ 68 µM)
CCCCCOC(=O)c1ccncc1 [ISONICOTINIC ACID PENTYL ESTER] | 10 (≈ 51.7 µM) | 14 (≈ 72.4 µM) | 20 (≈ 103 µM) | 14 (≈ 72.4 µM) | 20 (≈ 103 µM)
